Assay results published in ChEMBL document CHEMBL1147437, “Omega-carboxypyridyl substituted ureas as Raf kinase inhibitors: SAR of the amide substituent” (Bioorg Med Chem Lett, 2004).
Converted amounts (≈) assume the structure as drawn.

Columns and labels:
[1] = biological target: RAF proto-oncogene serine/threonine-protein kinase (Homo sapiens, UniProt P04049); experiment: Inhibitory activity against human Raf-1 kinase
Summary of the method: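 EE-tagged c-Raf and Mek made in baculovirus-infected Sf-9 cells, immuno-affinity purified. Raf (4 μg/mL) with Mek substrate (20 μg/mL) in 200 mM Tris pH 8.2, 100 mM NaCl, 20 mM 2-mercaptoethanol; compound added before starting with 10 μM γ-[³³P]ATP stock. 32 °C, 25 min; phosphocellulose filter capture, scintillation count.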

[2] = Solubility at pH 2.7; format: physicochemical; details: buffer
[3] = Solubility at pH 7.2; format: physicochemical; details: buffer
Summary of the method: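 Aqueous solubility determined in 0.5× PBS at pH 7.2; reported in µg/mL.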

Chain of RAF proto-oncogene serine/threonine-protein kinase (P04049 whole entry): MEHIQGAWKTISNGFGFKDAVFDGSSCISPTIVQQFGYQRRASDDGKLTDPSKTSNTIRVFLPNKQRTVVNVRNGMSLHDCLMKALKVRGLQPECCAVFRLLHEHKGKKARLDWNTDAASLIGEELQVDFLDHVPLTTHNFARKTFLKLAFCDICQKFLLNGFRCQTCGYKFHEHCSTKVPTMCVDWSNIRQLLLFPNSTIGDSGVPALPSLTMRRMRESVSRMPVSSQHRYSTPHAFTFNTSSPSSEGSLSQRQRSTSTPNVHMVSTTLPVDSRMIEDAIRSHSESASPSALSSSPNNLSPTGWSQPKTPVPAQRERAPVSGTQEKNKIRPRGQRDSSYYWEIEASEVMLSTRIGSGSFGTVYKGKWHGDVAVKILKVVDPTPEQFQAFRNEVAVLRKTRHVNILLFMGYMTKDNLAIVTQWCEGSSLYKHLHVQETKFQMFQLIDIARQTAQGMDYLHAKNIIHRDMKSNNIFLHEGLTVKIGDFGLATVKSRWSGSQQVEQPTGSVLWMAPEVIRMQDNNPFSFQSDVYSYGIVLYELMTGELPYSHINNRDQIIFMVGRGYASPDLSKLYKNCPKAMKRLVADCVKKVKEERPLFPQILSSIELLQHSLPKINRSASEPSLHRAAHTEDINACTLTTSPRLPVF

Structure (SMILES): CNC(=O)c1cncc(Oc2ccc(NC(=O)Nc3ccc(Cl)c(C(F)(F)F)c3)cc2)c1
- IC50 [1]: 50 nM

Structure (SMILES): COc1ccc(C(F)(F)F)cc1NC(=O)Nc1ccc(Oc2cccc(C(=O)Nc3ccc(N(C)C)cc3)c2)cc1
- IC50 [1]: 410 nM

Structure (SMILES): CC(C)(C)c1cc(NC(=O)Nc2ccc(Oc3cccc(C(=O)NCc4ccccc4)c3)cc2)no1
- IC50 [1]: 460 nM

Structure (SMILES): O=C(Nc1ccc(Oc2ccnc(C(=O)NCCN3CCOCC3)c2)cc1)Nc1ccc(Br)c(C(F)(F)F)c1
- solubility [2]: 39 µg/mL (≈ 64.1 µM)
- solubility [3]: ≤ 5 µg/mL
- IC50 [1]: 60 nM

Structure (SMILES): CC(C)NC(=O)c1cc(Oc2ccc(NC(=O)Nc3ccc(Cl)c(C(F)(F)F)c3)cc2)ccn1
- IC50 [1]: 2300 nM

Structure (SMILES): CNC(=O)c1cc(Oc2ccc(NC(=O)Nc3cc(C(F)(F)F)ccc3OC)cc2)ccn1
- IC50 [1]: 53 nM

Structure (SMILES): CNC(=O)c1cccc(Oc2ccc(NC(=O)Nc3cc(C(F)(F)F)ccc3OC)cc2)c1
- IC50 [1]: 130 nM

Structure (SMILES): CNC(=O)c1cccc(Oc2ccc(NC(=O)Nc3ccc(Cl)c(C(F)(F)F)c3)cc2)c1
- IC50 [1]: 130 nM

Structure (SMILES): O=C(Nc1ccc(Oc2cncc(C(=O)NCCN3CCOCC3)c2)cc1)Nc1ccc(Cl)c(C(F)(F)F)c1
- solubility [2]: 36 µg/mL (≈ 63.8 µM)
- solubility [3]: ≤ 5 µg/mL
- IC50 [1]: 140 nM

Structure (SMILES): COc1ccc(NC(=O)c2cccc(Oc3ccc(NC(=O)Nc4cc(C(F)(F)F)ccc4OC)cc3)c2)cn1
- IC50 [1]: 150 nM

Structure (SMILES): CCNC(=O)c1cc(Oc2ccc(NC(=O)Nc3cc(C(F)(F)F)ccc3OC)cc2)ccn1
- IC50 [1]: 460 nM

Structure (SMILES): O=C(Nc1ccc(Oc2cccc(C(=O)Nc3cccnc3)c2)cc1)Nc1ccc(Cl)c(C(F)(F)F)c1
- IC50 [1]: 44 nM

Structure (SMILES): CN(C)C(=O)c1cc(Oc2ccc(NC(=O)Nc3ccc(Br)c(C(F)(F)F)c3)cc2)ccn1
- IC50 [1]: 170 nM

Structure (SMILES): CCNC(=O)c1cccc(Oc2ccc(NC(=O)Nc3cc(C(C)(C)C)on3)cc2)c1
- IC50 [1]: 130 nM

Structure (SMILES): CN(C)C(=O)c1cc(Oc2ccc(NC(=O)Nc3ccc(Cl)c(C(F)(F)F)c3)cc2)ccn1
- IC50 [1]: 300 nM

Structure (SMILES): O=C(Nc1ccc(Oc2cccc(C(=O)NCCN3CCOCC3)c2)cc1)Nc1ccc(Cl)c(C(F)(F)F)c1
- IC50 [1]: 70 nM

Structure (SMILES): O=C(Nc1ccc(Oc2cccc(C(=O)NCCNc3ccccc3)c2)cc1)Nc1ccc(Cl)c(C(F)(F)F)c1
- IC50 [1]: 160 nM

Structure (SMILES): O=C(Nc1ccc(Oc2ccnc(C(=O)NCCN3CCOCC3)c2)cc1)Nc1ccc(Cl)c(C(F)(F)F)c1
- solubility [2]: 141 µg/mL (≈ 250 µM)
- solubility [3]: ≤ 5 µg/mL
- IC50 [1]: 73 nM

Structure (SMILES): COc1ccc(C(F)(F)F)cc1NC(=O)Nc1ccc(Oc2ccnc(C(=O)N(C)C)c2)cc1
- IC50 [1]: 330 nM

Structure (SMILES): COc1ccc(C(F)(F)F)cc1NC(=O)Nc1ccc(Oc2cccc(C(=O)Nc3ccc(N4CCOCC4)cc3)c2)cc1
- IC50 [1]: 210 nM

Structure (SMILES): CNC(=O)c1cccc(Oc2ccc(NC(=O)Nc3cc(C(C)(C)C)on3)cc2)c1
- IC50 [1]: 120 nM

Structure (SMILES): CC(C)(C)c1cc(NC(=O)Nc2ccc(Oc3ccncc3)cc2)no1
- IC50 [1]: 230 nM

Structure (SMILES): COc1ccncc1NC(=O)c1cccc(Oc2ccc(NC(=O)Nc3ccc(Cl)c(C(F)(F)F)c3)cc2)c1
- IC50 [1]: 130 nM

Structure (SMILES): CC(C)(C)c1cc(NC(=O)Nc2ccc(Oc3cccc(C(=O)Nc4cccnc4)c3)cc2)no1
- IC50 [1]: 68 nM

Structure (SMILES): O=C(Nc1ccc(Oc2cccc(C(=O)NCCN3CCCCC3)c2)cc1)Nc1ccc(Cl)c(C(F)(F)F)c1
- IC50 [1]: 82 nM

Structure (SMILES): COc1ccc(C(F)(F)F)cc1NC(=O)Nc1ccc(Oc2cncc(C(=O)NCCN(C)C)c2)cc1
- solubility [2]: 129 µg/mL (≈ 249 µM)
- solubility [3]: 41 µg/mL (≈ 79.2 µM)
- IC50 [1]: 100 nM

Structure (SMILES): CCNC(=O)c1cc(Oc2ccc(NC(=O)Nc3ccc(Br)c(C(F)(F)F)c3)cc2)ccn1
- IC50 [1]: 27 nM

Structure (SMILES): CC(C)(C)c1cc(NC(=O)Nc2ccc(Oc3cccc(C(=O)Nc4ccccc4)c3)cc2)no1
- IC50 [1]: 370 nM

Structure (SMILES): CCNC(=O)c1cc(Oc2ccc(NC(=O)Nc3ccc(Cl)c(C(F)(F)F)c3)cc2)ccn1
- IC50 [1]: 26 nM

Structure (SMILES): COc1ccc(C(F)(F)F)cc1NC(=O)Nc1ccc(Oc2ccnc(C(=O)NCC(C)C)c2)cc1
- IC50 [1]: 500 nM

Structure (SMILES): CNC(=O)c1cc(Oc2ccc(NC(=O)Nc3ccc(Br)c(C(F)(F)F)c3)cc2)ccn1
- IC50 [1]: 6 nM

Structure (SMILES): COc1ccc(C(F)(F)F)cc1NC(=O)Nc1ccc(Oc2cncc(C(=O)NCCN3CCOCC3)c2)cc1
- IC50 [1]: 63 nM

Structure (SMILES): COCCNC(=O)c1cccc(Oc2ccc(NC(=O)Nc3ccc(Cl)c(C(F)(F)F)c3)cc2)c1
- IC50 [1]: 110 nM

Structure (SMILES): CNC(=O)c1cncc(Oc2ccc(NC(=O)Nc3cc(C(F)(F)F)ccc3OC)cc2)c1
- solubility [2]: ≤ 4 µg/mL
- solubility [3]: ≤ 4 µg/mL
- IC50 [1]: 61 nM

Structure (SMILES): CCCNC(=O)c1cccc(Oc2ccc(NC(=O)Nc3cc(C(C)(C)C)on3)cc2)c1
- IC50 [1]: 140 nM

Structure (SMILES): CNC(=O)c1cc(Oc2ccc(NC(=O)Nc3cc(C(C)(C)C)on3)cc2)ccn1
- IC50 [1]: 38 nM

Structure (SMILES): COc1ccc(C(F)(F)F)cc1NC(=O)Nc1ccc(Oc2cccc(C(=O)Nc3cccnc3)c2)cc1
- IC50 [1]: 100 nM

Structure (SMILES): O=C(Nc1ccc(Oc2cccc(C(=O)Nc3ccc(N4CCOCC4)cc3)c2)cc1)Nc1ccc(Cl)c(C(F)(F)F)c1
- IC50 [1]: 160 nM

Structure (SMILES): CCC1CCCN1CNC(=O)c1cccc(Oc2ccc(NC(=O)Nc3ccc(Cl)c(C(F)(F)F)c3)cc2)c1 (configuration not stated)
- IC50 [1]: 270 nM

Structure (SMILES): CN(C)C(=O)c1cccc(Oc2ccc(NC(=O)Nc3cc(C(C)(C)C)on3)cc2)c1
- IC50 [1]: 5800 nM

Structure (SMILES): CN(C)c1ccc(NC(=O)c2cccc(Oc3ccc(NC(=O)Nc4ccc(Cl)c(C(F)(F)F)c4)cc3)c2)cc1
- IC50 [1]: 230 nM

Structure (SMILES): CC(C)(C)c1cc(NC(=O)Nc2ccc(Oc3ccccc3)cc2)no1
- IC50 [1]: 1100 nM
